APJ antagonist: antagonists of human APJ apelin receptor; hit rate 0.32% among 330,000; CHO-K1 APJ beta-arrestin complementation, luminescence; inhibition, % at 20 µM;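 active = inhibition above about 40% at 20 µM, limit read from the data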;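 also: cells challenged with 10 nM apelin-13 agonist together with compound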
EBI2 antag: antagonists of human EBI2 receptor; EBI2 beta-arrestin recruitment, luminescence, 7a,25-OHC stimulated; inhibition, % at 5 µM; hit rate 0.81% among 360,000; AID 651636; in the data active = inhibition above about 38%;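 also: enzyme fragment complementation signal reports receptor beta-arrestin coupling in cells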
CXCR6 inh: CXCR6 (human) receptor inhibition. O00574. CHO-K1 PathHunter CXCR6 beta-arrestin, luminescence. inhibition, % at 20 µM. hit rate 0.36% among 360,000. AID 602244; in the data active = inhibition above about 34%, passing the limit was not always enough;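 also: antagonist mode with CXCL16 agonist at 10 nM final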
CCR6 antag: CCR6 (human) receptor antagonism; P51684; CHO-K1 CCR6 PathHunter beta-arrestin, luminescence, CCL20-stimulated; inhibition, % at 20 µM; hit rate 0.49% among 340,000; AID 493098;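 active = compounds whose inhibition of the agonist-driven luminescence signal at 20 µM reaches about 50%, limit read from the data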;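 also: cells stimulated with CCL20 at 14 nM final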
m5-HT2A agonist: agonists of mouse serotonin 5-HT2A receptor (HTR2A); activation, % at 7.6 µM; P35363; AID 624169; hit rate 0.66% among 360,000; CHO-K1 mHTR2A beta-arrestin complementation, luminescence; percent of 30 µM serotonin response;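 active = activation above a run cutoff, the mean activation of all tested compounds plus 3 SD, cut at about 14% in these data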
APJ ag: activates the human apelin receptor APJ | P35414 | CHO-K1 APJ PathHunter beta-arrestin, luminescence; 0% DMSO wells, 100% apelin | activation, % at 20 µM | hit rate 0.11% among 330,000 | AID 2520;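 active = activation more than six SD over the plate average, tested at 20 µM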
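Test system – PathHunter CHO-K1 APJ (AGTRL-1) beta-arrestin reporter cells · Input – 1000 cells/well · Compound – single test compound dose, 20 µM final, 1% DMSO · Times – compound stimulation 90 min at 25 °C, detection 60 min · Technique – beta-gal luminescence · Read-out basis – APJ–arrestin association signal · Control set – negative DMSO alone, positive Apelin-13 at 10 nM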
OPRM1 ag: OPRM1 agonism in mouse HTR2A counterscreen; U2OS OPRM1 beta-arrestin PathHunter, luminescence; DMSO 0%, DAMGO 9.3 µM 100%; shares compounds with m5-HT2A agonist; activation, % at 9.3 µM; hit rate 5.3% among 2,300;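 active = mean activation above the mean of DMSO-only wells plus 3 SD, cut at about 0.5% in these data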
Target sequence (P35372 whole entry, looked up): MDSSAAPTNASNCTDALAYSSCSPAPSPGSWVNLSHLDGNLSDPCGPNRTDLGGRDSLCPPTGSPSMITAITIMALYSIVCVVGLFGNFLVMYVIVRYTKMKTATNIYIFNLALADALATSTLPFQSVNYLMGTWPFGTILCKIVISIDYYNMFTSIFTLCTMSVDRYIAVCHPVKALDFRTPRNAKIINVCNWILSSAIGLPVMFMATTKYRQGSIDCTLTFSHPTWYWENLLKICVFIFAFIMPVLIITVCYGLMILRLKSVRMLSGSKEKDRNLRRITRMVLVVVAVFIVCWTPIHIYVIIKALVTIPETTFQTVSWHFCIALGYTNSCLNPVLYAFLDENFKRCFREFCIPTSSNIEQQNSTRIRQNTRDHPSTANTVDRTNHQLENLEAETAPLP
m5-HT2A ag conf: mouse HTR2A agonism confirmed; shares compounds with m5-HT2A agonist; CHO-K1 PathHunter beta-arrestin recruitment, luminescence; DMSO 0%, 30 µM serotonin 100%; activation, % at 7.6 µM; hit rate 19% among 2,300;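 active = mean activation across triplicates above the hit threshold derived in the original primary screen, cut at about 15% in these data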
Large screens that a line does not name were inactive (follow-up assays come after a bar, where shown). An excerpt weighted towards active compounds, which were near 2.1% of everything screened.

CCOC(=O)C1CCN(S(=O)(=O)c2cn(C)c(=O)n(C)c2=O)CC1	none
COc1ncc(-c2c(-c3ccccc3OC)sc3ccccc23)cn1	none (no result: APJ antagonist, CCR6 antag, APJ ag)
C=C1CC2C3CC[C@@]4(OCOC45COCO5)[C@@]3(C)C(O)CC2[C@@]2(C)CCC(=O)C=C12 (stereo partly specified)	m5-HT2A agonist 14.7 | OPRM1 ag inactive | m5-HT2A ag conf inactive
O=S(=O)(NC1=NCCCCC1)c1ccc(Cl)cc1Cl	m5-HT2A agonist 14.4 | OPRM1 ag inactive | m5-HT2A ag conf inactive
Cc1noc(C)c1S(=O)(=O)Nc1ccc2c(c1)C(=O)N([C@H](C)CO)C[C@H](C)[C@@H](CN(C)C(=O)NC1CCCCC1)O2	m5-HT2A agonist 14.9 | OPRM1 ag inactive | m5-HT2A ag conf inactive
Cc1cccc(CC(C)NC(=O)c2cc(COc3ccc(C)c(C)c3)on2)n1 (stereo unspecified)	none
Cc1ccc(CC(=O)N2CCN(c3ccccc3F)CC2)cc1	none
O=C1CN(CC(=O)N2CCOCC2)c2ccccc2O1	none (no result: EBI2 antag, CXCR6 inh, CCR6 antag, m5-HT2A agonist)
O=C(COc1ccc(F)cc1Br)N1CCN(S(=O)(=O)/C=C/c2ccccc2)CC1	none
CC(C)(C)N(Cc1ccccc1)C(=O)COC(=O)CCN1C(=O)C2CC=CCC2C1=O (stereo unspecified)	m5-HT2A agonist 15.3 | OPRM1 ag inactive | m5-HT2A ag conf inactive
FC(F)(F)c1cc(-c2ccccc2)nc2ncnn12	none
Cc1ccccc1OCC(=O)Nc1cccc(S(=O)(=O)NC2=NCCC2)c1	m5-HT2A agonist 16 | OPRM1 ag inactive | m5-HT2A ag conf inactive
CCN(CC)S(=O)(=O)c1cc(NC(=O)CN2CCN(c3ccccn3)CC2)ccc1C	m5-HT2A agonist 31.7 | OPRM1 ag inactive | m5-HT2A ag conf 94.5
O=S(=O)(c1ccc2nnn(O)c2c1)N1CCCCC1	m5-HT2A agonist 20 | OPRM1 ag inactive | m5-HT2A ag conf inactive
COc1ccc(N2CCN(C(=O)CCS(=O)(=O)c3ccc4c(c3)CCN4C(=O)C3CC3)CC2)cc1	m5-HT2A agonist 16 | OPRM1 ag inactive | m5-HT2A ag conf inactive
O=C(NCC1COc2ccccc2O1)c1cccs1 (stereo unspecified)	none
CCOC(=O)C1(C)Oc2ccccc2C(C(=O)OC)=C1C(=O)OC (stereo unspecified)	m5-HT2A agonist 19.7 (no result: APJ antagonist, APJ ag) | OPRM1 ag inactive | m5-HT2A ag conf inactive
CCC(=O)NC(c1cc(Cl)c2cccnc2c1O)C(C)C (stereo unspecified)	none
O=C(c1ccc([N+](=O)[O-])s1)N1CCN(c2ccccc2)CC1	none
CC(C)c1ccc(CN(C(=O)c2cccs2)C2CCS(=O)(=O)C2)cc1 (stereo unspecified)	m5-HT2A agonist 14.6 | OPRM1 ag inactive | m5-HT2A ag conf inactive
CCCCNC(=O)CCCCC(=O)N/N=C/c1cccc(Cl)c1	none
COc1ccc(C(=O)CC(=O)c2ccc(C(C)(C)C)cc2)cc1	none (no result: APJ antagonist, APJ ag)
Cc1ccc2c(CN3CCCCC3)cc(=O)oc2c1	none
C/C(=C\c1ccccc1)CN1CCN(c2ccccc2)CC1	m5-HT2A agonist 19 | OPRM1 ag inactive | m5-HT2A ag conf 41
CCOC(=O)c1ccc(Nc2nc(C)cc(C)n2)cc1	none (no result: APJ antagonist, APJ ag)
NC1=C(Cl)C(=O)c2ccccc2C1=O	m5-HT2A agonist 17 (no result: APJ antagonist, APJ ag) | OPRM1 ag inactive | m5-HT2A ag conf inactive
COc1cccc(C(=O)Nc2ccc(N(C)C)cc2)c1OC	none
CO[C@@H]1CN(C)C(=O)c2ccc(NC(=O)C3CCC3)cc2OC[C@H](C)N(CC2CCCCC2)C[C@H]1C	m5-HT2A agonist 21.4 (no result: APJ antagonist, CXCR6 inh, CCR6 antag, APJ ag) | OPRM1 ag inactive | m5-HT2A ag conf inactive
c1csc(C(c2nnnn2C2CCCCC2)N2CCN(c3nc4ccccc4s3)CC2)c1 (stereo unspecified)	m5-HT2A agonist 15 (no result: APJ antagonist, APJ ag) | OPRM1 ag inactive | m5-HT2A ag conf inactive
N#Cc1ccccc1Cn1c(=O)n(CCCC(=O)NCc2ccc3c(c2)OCO3)c(=O)c2ccccc21	m5-HT2A agonist 15 | OPRM1 ag inactive | m5-HT2A ag conf inactive
CN(C)S(=O)(=O)c1ccc(Cl)c(NC(=O)CN2CCc3ccccc3C2)c1	m5-HT2A agonist 22.6 | OPRM1 ag inactive | m5-HT2A ag conf 82.0
O=C(Nc1ccc2c(c1)OCO2)c1c[nH]c(=O)n(-c2ccc(F)cc2)c1=O	m5-HT2A agonist 14.9 | OPRM1 ag inactive | m5-HT2A ag conf inactive
Cc1nnc(SCC(=O)N(C)c2c(N)n(Cc3ccccc3)c(=O)[nH]c2=O)n1Cc1ccccc1	m5-HT2A agonist 29.4 | OPRM1 ag inactive | m5-HT2A ag conf inactive
O=C(c1cccs1)N(Cc1ccc(Cl)cc1)C1CCS(=O)(=O)C1 (stereo unspecified)	none
COc1cc2c(cc1NC(=O)c1ccc(C)c([N+](=O)[O-])c1)oc1ccccc12	none
Cc1ccc2[nH]c(C(=O)N3CCCC(Nc4ccc(F)cc4)C3)cc2c1 (stereo unspecified)	none
Oc1c(C(c2ccccn2)N2CCCCC2)cc(Cl)c2cccnc12 (stereo unspecified)	CCR6 antag 63, m5-HT2A agonist 22 | OPRM1 ag inactive | m5-HT2A ag conf inactive
Cc1cc(SCC(=O)N/N=C/c2ccc(O)c(O)c2O)c(C)cc1Br	none
O=C(NCc1ccccc1)c1cccc(OCC(=O)N2CCN(C(=O)c3ccco3)CC2)c1	none
O=C(Nc1cccc([N+](=O)[O-])c1)c1cc2ccccc2cc1O	none
CC1(C)C(C=C(Cl)Cl)C1C(=O)N1CCN(Cc2ccccc2)CC1 (stereo unspecified)	m5-HT2A agonist 20 | OPRM1 ag inactive | m5-HT2A ag conf 76
Cc1cc2nc(-c3ccc(Cl)cc3)c(Cc3ccsc3)n2c(C)c1Br	none (no result: APJ antagonist, CCR6 antag, APJ ag)
c1ccc2c(c1)[nH]c1c(N3CCSCC3)ncnc12	m5-HT2A agonist 15 | OPRM1 ag inactive | m5-HT2A ag conf inactive
CCC1=C(OC(=O)N(CC)CC)N2C(=O)OC(=NCCOC)[C@]2(Cc2ccccc2)[C@H]2C1=CC[C@H]1C(=O)N(CC)C(=O)[C@H]12	none
O=C(COc1ccc(Br)cc1)OCC(=O)N1CCOCC1	none
CCN(CC)C(=O)Nc1ccc(Br)cc1	m5-HT2A agonist 23.3 | OPRM1 ag inactive | m5-HT2A ag conf inactive
Cc1cc2oc(=O)cc(CN3CCN(c4ccc(Cl)c(Cl)c4)CC3)c2cc1Cl	m5-HT2A agonist 17.2 (no result: APJ antagonist, CCR6 antag, APJ ag) | OPRM1 ag inactive | m5-HT2A ag conf inactive
C/C=C(/C)C(=O)OC1CC(C)(C)C[C@H]2C3=CC[C@@H]4[C@@]5(C)CCC(O[C@@H]6O[C@@H](C(=O)O)[C@@H](O)C(O[C@@H]7OC[C@H](O)[C@@H](O)[C@@H]7O[C@@H]7OC(CO)C(O)[C@@H](O)[C@@H]7O)C6O[C@@H]6OC(CO)C(O)C(O)C6O)[C@@](C)(CO)[C@@H]5CC[C@]4(C)[C@]3(C)CC(O)[C@@]12CO (stereo partly specified)	none
C=CCn1c(=O)c2ccc(C(=O)NCc3ccccc3)cc2n(Cc2ccc(Cl)cc2)c1=O	none
